APJ antagonist – antagonists of human APJ apelin receptor; P35414; CHO-K1 APJ beta-arrestin complementation, luminescence; inhibition, % at 20 µM; 0.32% of 330,000 active;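 active means inhibition above about 40% at 20 µM, limit read from the data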;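 further: cells challenged with 10 nM apelin-13 agonist together with compound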
CCR6 antag – blocks CCL20-driven beta-arrestin recruitment at human CCR6; P51684; CHO-K1 CCR6 PathHunter beta-arrestin, luminescence, CCL20-stimulated; inhibition, % at 20 µM; 0.49% of 340,000 active; AID 493098;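 active means compounds whose inhibition of the agonist-driven luminescence signal at 20 µM reaches about 50%, limit read from the data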;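 further: cells stimulated with CCL20 at 14 nM final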
EBI2 antag – EBI2 (human) antagonism; 0.81% of 360,000 active; inhibition, % at 5 µM; EBI2 beta-arrestin recruitment, luminescence, 7a,25-OHC stimulated; AID 651636; P32249; in the data active means inhibition above about 38%;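 further: enzyme fragment complementation signal reports receptor beta-arrestin coupling in cells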
Target sequence (P32249 whole entry, looked up, the tested form may be a part): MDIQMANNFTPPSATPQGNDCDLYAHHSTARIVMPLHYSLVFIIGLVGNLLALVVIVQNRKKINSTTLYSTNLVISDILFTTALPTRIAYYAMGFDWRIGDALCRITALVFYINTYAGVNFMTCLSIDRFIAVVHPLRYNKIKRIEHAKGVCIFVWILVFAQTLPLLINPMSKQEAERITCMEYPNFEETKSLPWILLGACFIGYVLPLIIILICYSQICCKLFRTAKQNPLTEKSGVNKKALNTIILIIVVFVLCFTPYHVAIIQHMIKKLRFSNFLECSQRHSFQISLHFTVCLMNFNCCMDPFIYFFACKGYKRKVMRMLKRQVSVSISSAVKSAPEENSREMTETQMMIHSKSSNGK
CXCR6 inh – blocks human CXCR6 beta-arrestin recruitment; inhibition, % at 20 µM; 0.36% of 360,000 active; CHO-K1 PathHunter CXCR6 beta-arrestin, luminescence; in the data active means inhibition above about 34%, passing the limit was not always enough;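 further: antagonist mode with CXCL16 agonist at 10 nM final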
Target sequence (O00574 whole entry, looked up): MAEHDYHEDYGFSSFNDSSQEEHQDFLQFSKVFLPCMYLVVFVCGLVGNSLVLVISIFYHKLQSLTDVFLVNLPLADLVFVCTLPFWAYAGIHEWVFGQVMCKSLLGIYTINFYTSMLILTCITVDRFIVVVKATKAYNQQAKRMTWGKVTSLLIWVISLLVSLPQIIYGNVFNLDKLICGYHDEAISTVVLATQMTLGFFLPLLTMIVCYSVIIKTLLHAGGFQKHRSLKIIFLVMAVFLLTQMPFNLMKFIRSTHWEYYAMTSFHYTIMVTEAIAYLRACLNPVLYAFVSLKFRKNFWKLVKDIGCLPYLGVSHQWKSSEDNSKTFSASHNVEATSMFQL
APJ agonist – APJ receptor agonism | P35414 | CHO-K1 APJ PathHunter beta-arrestin, luminescence; 0% DMSO wells, 100% apelin | activation, % at 20 µM | 0.11% of 330,000 active | AID 2520;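 active means activation more than six SD over the plate average, tested at 20 µM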
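Test system – PathHunter CHO-K1 APJ (AGTRL-1) beta-arrestin reporter cells · Input – 1000 cells/well · Compound – single test compound dose, 20 µM final, 1% DMSO · Times – compound stimulation 90 min at 25 °C, detection 60 min · Technique – beta-gal luminescence · Read-out basis – APJ–arrestin association signal · Control set – negative DMSO alone, positive Apelin-13 at 10 nM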
APJ ag confirm – confirmation of human APJ apelin receptor agonists | shares compounds with APJ agonist | CHO-K1 APJ PathHunter beta-arrestin, luminescence | activation, % at 20 µM | 10% of 310 active | AID 2764;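 active means activation above 40%, taking the highest of four retests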
Large screens that a line does not name were inactive (follow-up assays come after a bar, where shown). Compounds with a hit are over-represented: about 1.5% of the library has one in this group of screens.

O=C(COc1ccc(-c2ccccc2)cc1)N1CCN(C(=O)c2cccnc2)CC1	none
CC(C)CC1C(=O)N(Cc2cn(CC3CCCCC3)nn2)CCS(=O)(=O)N1Cc1ccc(-c2ccncc2)cc1 (configuration not stated)	none (no result: APJ antagonist, CCR6 antag, APJ agonist)
Cc1cc(C(=O)CSc2nc3ccccc3[nH]2)c(C)n1CC1CCCO1 (configuration not stated)	APJ agonist 21 | APJ ag confirm inactive
O=C1CCCC2=C1C(c1cccs1)Nc1ccc3ncccc3c12 (configuration not stated)	none
COc1cc(NC(=O)c2ccccc2)ccc1NC(=O)c1cc2ccccc2o1	APJ agonist 17 | APJ ag confirm inactive
N/C(Cc1ccccc1)=N\OC(=O)c1cccc2ccccc12	APJ agonist 12 | APJ ag confirm inactive
CCCNC(=O)C1(C)CCCN(CC(=O)c2ccc3c(c2)OCCO3)C1 (configuration not stated)	none (no result: APJ antagonist, CCR6 antag, APJ agonist)
Cc1cc(NS(=O)(=O)c2ccc(NC(=O)c3ccc(Cl)cc3Cl)cc2)no1	none
COC(=O)Cn1cc(/C=C(/C#N)C(=O)N2CCOCC2)c2ccccc21	APJ agonist 12 | APJ ag confirm inactive
CCOC(=O)/C(C#N)=C\c1ccc(OC)c(OC)c1	none
c1cnc2ccc3ncccc3c2c1	none
Cc1onc(-c2ccccc2Cl)c1C(=O)O/N=C(\N)c1ccccc1	APJ agonist 31 | APJ ag confirm inactive
COC(=O)c1ccc(-c2cc(CC3(C(=O)OC)CCN(C(=O)OC(C)(C)C)CC3)on2)cc1	APJ agonist 36 | APJ ag confirm inactive
CC(=O)Nc1ccc(NC(=O)COC(=O)c2ccc([N+](=O)[O-])o2)cc1	APJ agonist 12 | APJ ag confirm inactive
Fc1cccc(Cc2c(C3CCCCC3)nc3c4ccccc4ccn23)c1	none (no result: APJ antagonist, CCR6 antag, APJ agonist)
COc1cc(/C=N/n2c(=S)[nH]nc(C)c2=O)cc([N+](=O)[O-])c1O	none
CS(=O)c1nc(-c2ccc(Br)cc2)cc(-c2ccccc2)c1C#N (configuration not stated)	EBI2 antag 64, APJ agonist 36 | APJ ag confirm inactive
O=c1oc2cc(OCc3ccc([N+](=O)[O-])cc3)ccc2c2c1CCCC2	APJ agonist 62 | APJ ag confirm inactive
CC(O)CC(=O)OC[C@]12CC[C@H]3[C@@](C)(CC[C@H]4C(C)(C)CCC[C@]34C)[C@@H]1CC(C1=CC(=O)OC1O)O2 (some centres not stated)	none (no result: APJ antagonist, CCR6 antag, APJ agonist)
C/C(COc1ccccc1)=N\NC(=O)c1nnn(-c2nonc2N)c1CSc1ccccc1	APJ agonist 19 | APJ ag confirm inactive
O=C(CSc1nnc(-c2ccc(Cl)cc2)n1-c1ccc(Cl)cc1)N/N=C/c1ccco1	APJ agonist 18 | APJ ag confirm inactive
N#Cc1ccc(NC(=O)Nc2ccc(Oc3ccc(NC(=O)Nc4ccc(C#N)cc4)cc3)cc2)cc1	APJ agonist 19 | APJ ag confirm inactive
CC1(OC(=O)C2CCCC2)C(=O)C=C2C=C(c3ccsc3)N(C3CCCC3)C=C2C1=O (configuration not stated)	APJ agonist 104 | APJ ag confirm inactive
O=C(O)CC(C(=O)O)C(=Cc1ccccc1)c1ccccc1 (configuration not stated)	none (no result: APJ antagonist, CCR6 antag, APJ agonist)
CC(=O)NS(=O)(=O)c1ccc(N=c2ssc3c2-c2cc(C)c(C)cc2NC3(C)C)cc1	none
Cc1cc(C)c2nc(C)cc(N/N=C/c3ccc(O)cc3)c2c1	APJ agonist 42 | APJ ag confirm inactive
Cc1ccc(NC(=S)Nc2cccc3ccccc23)cc1	none
CS(=O)(=O)c1ccc2nc(NC(=O)Nc3cccc(Cl)c3)sc2c1	APJ agonist 28 | APJ ag confirm inactive
OCCNc1ncnc2c1ncn2[C@H]1CN(Cc2ccc3c(c2)OCO3)C[C@@H](CO)O1	none (no result: APJ antagonist, CCR6 antag, APJ agonist)
CCN1C(c2ccccc2)=C(c2ccccc2)S/C1=C\C=C1/SC(=S)N(C)C1=O	APJ agonist 115 | APJ ag confirm 292
COc1cccc(C(O)c2nc(-c3cnn(C)c3)cs2)c1 (configuration not stated)	none (no result: APJ antagonist, CCR6 antag, APJ agonist)
Cc1ccccc1N1CC(=O)N(c2ccccc2C)CC1=O	none
O=C(CCC(=O)N/N=C/c1ccco1)N/N=C/c1ccco1	none
O=C(Cc1c[nH]c2ccccc12)NCc1ccc(Cl)cc1	none
COc1ccccc1N(C(=O)CCl)c1cn(C(C)=O)c2ccccc12	none
CCCCNc1c(-c2ccc(OC)c(Sc3ccc(OC)cc3)c2)nc2ccccn12	APJ agonist 37 | APJ ag confirm inactive
CCOC(=O)C1NN=C(C(=O)c2ccccc2)C1c1ccccc1 (configuration not stated)	none
CC(C)(C)OC(=O)[C@H]1[C@H](c2ccc([N+](=O)[O-])cc2)C2(C(=O)c3ccccc3C2=O)C2c3ccccc3C=NN21 (some centres not stated)	APJ agonist 43 | APJ ag confirm 44
CC(C)(C)c1ccc(CC(=O)N2CCC2(C)C(=O)NCc2cccs2)cc1 (configuration not stated)	none (no result: APJ antagonist, CCR6 antag, APJ agonist)
Cc1ccc(CCN=c2c([N+](=O)[O-])nn(-c3ccccc3)n2O)cc1	APJ agonist 14 | APJ ag confirm inactive
O=C(c1ccccc1)N1CCN(Cc2ccc3c(c2)OCO3)CC1	none
CSc1cccc(NC(=S)NC(=O)CCc2ccccc2)c1	APJ agonist 43 | APJ ag confirm 51
O=C(Cn1ncc2c([nH]c3ccccc32)c1=O)Nc1ccc(CN2CCCCC2)cc1	APJ agonist 91 | APJ ag confirm inactive
O=[N+]([O-])c1cc(Br)cc(/C=N/n2cnnc2)c1O	none
Cc1ncc(CO)c2c1Oc1nc(-c3ccccc3)nc(SCC(=O)N(C)c3ccccc3)c1C2	APJ agonist 28 (no result: CCR6 antag, EBI2 antag, CXCR6 inh) | APJ ag confirm inactive
Cc1ccc(-c2cc(C(=O)Nc3ccncc3)c3ccccc3n2)cc1	APJ agonist 31 | APJ ag confirm inactive
O=C(Nc1ccccc1[N+](=O)[O-])OCC=Cc1ccccc1	none (no result: APJ antagonist, CCR6 antag, APJ agonist)
O=C1NC[C@H](CCCCN2C[C@H](Cc3ccccc3)N(CCc3ccc(O)cc3)C(=O)C2=O)N(CCC2CCCCC2)C1=O	none (no result: APJ antagonist, CCR6 antag, APJ agonist)
Cc1nn(Cc2ccccc2)c(C)c1NC(=O)CSc1nc2sc3c(c2c(=O)n1C)CCC3	APJ agonist 29 (no result: EBI2 antag, CXCR6 inh) | APJ ag confirm 40
N#Cc1cc(-c2ccccc2)nc(NN)n1	none
Cc1c(C(=O)N(C)C)sc2nc(-c3ccccn3)[nH]c(=O)c12	none
COc1cc([N+](=O)[O-])c2ncsc2c1	none
N/C(=N\OC(=O)c1ccoc1)c1ccc(Br)cc1	APJ agonist 43 | APJ ag confirm inactive
